This note sets out measurements from ChEMBL document CHEMBL3351594, “Cytotoxic dimeric epipolythiodiketopiperazines from the ascomycetous fungus Preussia typharum” (J Nat Prod, 2014).

pIC50: −log10 of the molar value. The source made the active and inactive calls. The calls are words filed in the database; no cut-off is given here.

Assay [1] can be described thus: Cytotoxicity against human MIAPaCa2 cells after 24 hrs by MTT assay. The conditions noted are these: MIA PaCa-2, 24 h. It counts as functional, cell-based. On the technique in general: Formazan colour is commonly taken as a measure of viable cells.
The next assay relates to MIA PaCa-2. In words: Cytotoxicity against human MIAPaCa2 cells up to 30 uM after 24 hrs by MTT assay. It counts as functional, cell-based.
A further assay has as its target mTORC1 (Homo sapiens) (UniProt P42345+Q8N122+Q9BVC4). Conditions: HeLa, 100 nM.
Assay [2] is described as follows: Cytotoxicity against human P-gp expressing SKOV3-M6/6 cells by SRB assay. It counts as functional. A digest of the protocol:
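SRB assay in SK-OV-3/MDR-1-6/6 cells, a single-cell clone of SKOV-3/MDR1 (P-gp). Percent cell growth follows Boyd et al. GI50 was derived from dose–response curves of percent growth. Results are mean ± SE of n = 3 or 4 independent experiments. Relative resistance is calculated against parental SK-OV-3.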
In general terms: The SRB assay estimates cell density from bound dye.

Another assay relates to SK-OV-3. In words: Resistance ratio of GI50 for human P-gp expressing SKOV3-M6/6 cells to GI50 for human SKOV3 cells. It counts as functional. A digest of the protocol: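 SRB assay in SK-OV-3 and its P-gp/MDR1 single-cell clone SK-OV-3/MDR-1-6/6; GI50 from percent growth dose–response curves, n = 3 or 4 independent experiments; relative resistance taken as ratio of GI50 in the MDR line to parental.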

The nature of assay [3]: Cytotoxicity against human SKOV3 cells by SRB method. It counts as functional. Conditions: SK-OV-3. A digest of the protocol:
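SRB assay in SK-OV-3 cells; percent cell growth per Boyd et al.; GI50, TGI and LC50 fitted from dose–response curves of percent growth; mean ± SE, n = 3 or 4 independent experiments.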

Chain of mTORC1 (Homo sapiens) (Q8N122 whole entry, looked up, other chains not shown): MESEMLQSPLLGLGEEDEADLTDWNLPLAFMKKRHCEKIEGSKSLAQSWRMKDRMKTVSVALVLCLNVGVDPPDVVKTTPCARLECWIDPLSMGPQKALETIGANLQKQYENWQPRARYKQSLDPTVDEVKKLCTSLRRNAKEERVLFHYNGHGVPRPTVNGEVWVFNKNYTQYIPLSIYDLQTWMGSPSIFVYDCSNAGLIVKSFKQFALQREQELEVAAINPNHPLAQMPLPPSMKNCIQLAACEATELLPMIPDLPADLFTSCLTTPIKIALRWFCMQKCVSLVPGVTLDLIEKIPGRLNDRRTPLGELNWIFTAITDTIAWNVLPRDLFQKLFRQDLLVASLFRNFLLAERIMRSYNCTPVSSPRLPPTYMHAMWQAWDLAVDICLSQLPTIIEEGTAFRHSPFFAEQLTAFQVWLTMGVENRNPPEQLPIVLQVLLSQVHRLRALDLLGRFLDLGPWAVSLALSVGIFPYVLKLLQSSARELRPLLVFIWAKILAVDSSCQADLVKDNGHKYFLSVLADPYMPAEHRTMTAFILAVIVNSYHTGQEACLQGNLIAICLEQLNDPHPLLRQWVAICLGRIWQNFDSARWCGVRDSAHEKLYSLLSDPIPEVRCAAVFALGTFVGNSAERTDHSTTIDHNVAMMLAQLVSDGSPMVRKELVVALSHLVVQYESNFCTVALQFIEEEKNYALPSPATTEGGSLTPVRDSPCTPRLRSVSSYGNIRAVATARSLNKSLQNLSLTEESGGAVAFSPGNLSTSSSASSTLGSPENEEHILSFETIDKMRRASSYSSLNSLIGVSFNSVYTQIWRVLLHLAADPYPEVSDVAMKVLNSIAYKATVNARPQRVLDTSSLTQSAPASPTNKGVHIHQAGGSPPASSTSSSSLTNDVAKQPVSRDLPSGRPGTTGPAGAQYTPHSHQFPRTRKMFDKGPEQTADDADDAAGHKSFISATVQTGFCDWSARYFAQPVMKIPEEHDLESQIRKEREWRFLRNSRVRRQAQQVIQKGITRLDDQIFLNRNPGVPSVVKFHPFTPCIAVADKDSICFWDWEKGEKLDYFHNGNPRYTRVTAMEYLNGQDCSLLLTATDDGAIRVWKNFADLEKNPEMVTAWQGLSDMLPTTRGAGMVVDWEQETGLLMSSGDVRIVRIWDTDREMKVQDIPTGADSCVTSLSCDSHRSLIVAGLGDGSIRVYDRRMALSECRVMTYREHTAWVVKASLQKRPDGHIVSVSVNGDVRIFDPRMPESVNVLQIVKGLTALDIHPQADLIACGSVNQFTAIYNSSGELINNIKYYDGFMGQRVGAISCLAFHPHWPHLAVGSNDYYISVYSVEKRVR
Chain of mTORC1 (Homo sapiens) (Q9BVC4 whole entry, looked up, other chains not shown): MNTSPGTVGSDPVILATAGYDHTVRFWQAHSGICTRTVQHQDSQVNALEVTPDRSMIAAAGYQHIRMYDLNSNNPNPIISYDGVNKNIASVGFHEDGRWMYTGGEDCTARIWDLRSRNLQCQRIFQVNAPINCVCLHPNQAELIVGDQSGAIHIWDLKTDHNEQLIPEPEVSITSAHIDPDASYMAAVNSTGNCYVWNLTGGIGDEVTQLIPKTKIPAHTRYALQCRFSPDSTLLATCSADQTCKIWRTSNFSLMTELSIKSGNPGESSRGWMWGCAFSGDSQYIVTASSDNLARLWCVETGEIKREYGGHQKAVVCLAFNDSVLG

Turning to `CC(C)[C@@]12SS[C@]3(C(=O)N1C)[C@@H](O)[C@]1(C45c6ccccc6N[C@H]4N4C(=O)[C@]6(CO)SSSS[C@]4(C(=O)N6C)[C@H]5O)c4ccccc4N[C@@H]1N3C2=O` (stereo not given in full), the pIC50 in assay [1] is 7.37.

Regarding `CS[C@@]1(C(C)C)C(=O)N2[C@H]3Nc4ccccc4[C@@]3(C34c5ccccc5N[C@H]3N3C(=O)[C@@](CO)(SC)N(C)C(=O)[C@]3(SC)[C@H]4O)[C@H](O)[C@]2(SC)C(=O)N1C` (stereo not given in full), in the assay on MIA PaCa-2, the result was inactive.

On to `CO[C@H]1C[C@@H]2CC[C@@H](C)[C@@](O)(O2)C(=O)C(=O)N2CCCC[C@H]2C(=O)O[C@H]([C@H](C)C[C@@H]2CC[C@@H](O)[C@H](OC)C2)CC(=O)[C@H](C)/C=C(\C)[C@@H](O)[C@@H](OC)C(=O)[C@H](C)C[C@H](C)/C=C/C=C/C=C/1C`, for which the inhibition entry on mTORC1 (Homo sapiens) is “Active”.

Regarding `CC(C)[C@@]12SS[C@]3(C(=O)N1C)[C@@H](O)[C@]1(C45c6ccccc6N[C@H]4N4C(=O)[C@@]6(CO)SSSS[C@@]4(C(=O)N6C)[C@H]5O)c4ccccc4N[C@@H]1N3C2=O` (stereo not given in full), the pIC50 in assay [1] was 8.04.

In the case of `CS[C@@]1(C(C)C)C(=O)N2[C@H]3Nc4ccccc4[C@@]3(C34c5ccccc5N(C)[C@H]3N3C(=O)[C@@](CO)(SC)N(C)C(=O)[C@]3(SC)[C@H]4O)[C@H](O)[C@]2(SC)C(=O)N1C` (stereo not given in full), the outcome in the assay with MIA PaCa-2 was inactive.

On to `CC(=O)O[C@H]1C(=O)[C@@]2(C)[C@H]([C@H](OC(=O)c3ccccc3)[C@]3(O)C[C@H](OC(=O)[C@H](O)[C@@H](NC(=O)c4ccccc4)c4ccccc4)C(C)=C1C3(C)C)[C@]1(OC(C)=O)CO[C@@H]1C[C@@H]2O` [PACLITAXEL], for which the 50% growth inhibitory concentration (GI50) was determined as 600 nM in assay [2] and 4.7 nM in assay [3]. For the same compound, the Ratio in the assay on SK-OV-3 was 127.

Compound `CC(C)[C@@]12SS[C@]3(C(=O)N1C)[C@@H](O)[C@]1(C45c6ccccc6N[C@H]4N4C(=O)[C@]6(CO)SS[C@]4(C(=O)N6C)[C@H]5O)c4ccccc4N[C@@H]1N3C2=O` (stereo not given in full) gave a pIC50 in assay [1] of 7.47.

On to `CS[C@@]1(C(C)C)C(=O)N2[C@H]3N(C)c4ccccc4[C@@]3(C34c5ccccc5N[C@H]3N3C(=O)[C@@](CO)(SC)N(C)C(=O)[C@]3(SC)[C@H]4O)[C@H](O)[C@]2(SC)C(=O)N1C` (stereo not given in full), for which the outcome with MIA PaCa-2 was inactive.

As usually defined, the pIC50 is −log10 of the IC50, conventionally taken in molar units. High values mean a low IC50, low ones a high IC50. As a reminder, the GI50 is the concentration at which growth is held to half of that of the control. Lower therefore signals greater sensitivity of the cells.
